From ChEMBL document CHEMBL4138242, “Synthesis and antibacterial evaluation of novel cationic chalcone derivatives possessing broad spectrum antibacterial activity” (Eur J Med Chem, 2018)
The source made the active and inactive calls. The rule behind the calls is not given here.

These compounds were tested on Klebsiella pneumoniae (assay: Antibacterial activity against drug-resistant carbapenemase producing Klebsiella pneumoniae clinical isolate EC-13-23 after 16 to 20 hrs by broth microdilution method).
Format: functional
Outline: (§1)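 CLSI broth microdilution in Mueller-Hinton broth. A 4-6 h culture was diluted to about 10⁶ CFU/mL and mixed 1:1 with compound dilutions prepared at 256 to 0.5 µg/mL from aqueous stocks. Plates were incubated at 37 °C for 16-20 h and read visually for MIC. Each concentration was run in duplicate, and the experiment was repeated at least twice. Vancomycin and meropenem were comparators.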

**Q.** `CCCCCCCC[N+](C)(C)CC(=O)Nc1ccc(C(=O)/C=C/c2cccc(Cl)c2)cc1.[Cl-]` was tested. Which MIC did it give?
**A.** 4 µg/mL

What follows are compounds tested on Klebsiella pneumoniae (assay: Antibacterial activity against drug-resistant carbapenemase producing Klebsiella pneumoniae clinical isolate KP-14-5 after 16 to 20 hrs by broth microdilution method).
Format: functional
Outline: as §1

**Q.** How did the MIC turn out when `CCCCCCCC[N+](C)(C)CC(=O)Nc1ccc(C(=O)/C=C/c2cccc(Cl)c2)cc1.[Cl-]` was run?
**A.** 4 µg/mL

The compounds below were run on Klebsiella pneumoniae (assay: Antibacterial activity against drug-resistant carbapenemase producing Klebsiella pneumoniae clinical isolate KP-13-55 after 16 to 20 hrs by broth microdilution method).
Format: functional
Outline: as §1

**Q.** `CCCCCCCC[N+](C)(C)CC(=O)Nc1ccc(C(=O)/C=C/c2cccc(Cl)c2)cc1.[Cl-]` was tested. Which MIC did it give?
**A.** 8 µg/mL

These compounds were tested on Klebsiella pneumoniae (assay: Antibacterial activity against drug-resistant carbapenemase producing Klebsiella pneumoniae clinical isolate KP-14-45 after 16 to 20 hrs by broth microdilution method).
Format: functional
Outline: as §1

**Q.** `CCCCCCCC[N+](C)(C)CC(=O)Nc1ccc(C(=O)/C=C/c2cccc(Cl)c2)cc1.[Cl-]` was tested. Which MIC did it give?
**A.** 8 µg/mL

Each compound was assayed on Klebsiella pneumoniae (assay: Antibacterial activity against drug-resistant carbapenemase producing Klebsiella pneumoniae clinical isolate KP-14-18 after 16 to 20 hrs by broth microdilution method).
Format: functional
Outline: as §1

**Q.** `CCCCCCCC[N+](C)(C)CC(=O)Nc1ccc(C(=O)/C=C/c2cccc(Cl)c2)cc1.[Cl-]` was tested. Which MIC did it give?
**A.** 8 µg/mL

What follows are compounds tested on Escherichia coli (assay: Antibacterial activity against drug-resistant NDM1 producing Escherichia coli clinical isolate EC-13-49 after 16 to 20 hrs by broth microdilution method).
Format: functional
Outline: as §1

**Q.** For `CCCCCCCC[N+](C)(C)CC(=O)Nc1ccc(C(=O)/C=C/c2cccc(Cl)c2)cc1.[Cl-]`, which MIC is on record?
**A.** 4 µg/mL

Each compound was assayed on Escherichia coli (assay: Antibacterial activity against drug-resistant NDM1 producing Escherichia coli clinical isolate Ecl-14-58 after 16 to 20 hrs by broth microdilution method).
Format: functional
Outline: as §1

**Q.** How did the MIC turn out when `CCCCCCCC[N+](C)(C)CC(=O)Nc1ccc(C(=O)/C=C/c2cccc(Cl)c2)cc1.[Cl-]` was run?
**A.** 4 µg/mL

Each compound was assayed on Escherichia coli (assay: Antibacterial activity against drug-resistant NDM1 producing Escherichia coli clinical isolate KP-13-58 after 16 to 20 hrs by broth microdilution method).
Format: functional
Outline: as §1

**Q.** `CCCCCCCC[N+](C)(C)CC(=O)Nc1ccc(C(=O)/C=C/c2cccc(Cl)c2)cc1.[Cl-]` was tested. Which MIC did it give?
**A.** 1 µg/mL

What follows are compounds tested on Escherichia coli (assay: Antibacterial activity against drug-resistant NDM1 producing Escherichia coli clinical isolate Ecl-13-62 after 16 to 20 hrs by broth microdilution method).
Format: functional
Outline: as §1

**Q.** With `CCCCCCCC[N+](C)(C)CC(=O)Nc1ccc(C(=O)/C=C/c2cccc(Cl)c2)cc1.[Cl-]` as the compound, how does the MIC read?
**A.** 4 µg/mL

Each compound was assayed on Escherichia coli (assay: Antibacterial activity against drug-resistant NDM1 producing Escherichia coli clinical isolate EC-14-54 after 16 to 20 hrs by broth microdilution method).
Format: functional
Outline: as §1

**Q.** For `CCCCCCCC[N+](C)(C)CC(=O)Nc1ccc(C(=O)/C=C/c2cccc(Cl)c2)cc1.[Cl-]`, which MIC is on record?
**A.** 4 µg/mL

The compounds below were run on Escherichia coli (assay: Antibacterial activity against drug-resistant NDM1 producing Escherichia coli clinical isolate Ecl-14-59 after 16 to 20 hrs by broth microdilution method).
Format: functional
Outline: as §1

**Q.** How did the MIC turn out when `CCCCCCCC[N+](C)(C)CC(=O)Nc1ccc(C(=O)/C=C/c2cccc(Cl)c2)cc1.[Cl-]` was run?
**A.** 4 µg/mL

The compounds below were run on Escherichia coli (assay: Antibacterial activity against drug-resistant NDM1 producing Escherichia coli clinical isolate EA-14-61 after 16 to 20 hrs by broth microdilution method).
Format: functional
Outline: as §1

**Q.** How did the MIC turn out when `CCCCCCCC[N+](C)(C)CC(=O)Nc1ccc(C(=O)/C=C/c2cccc(Cl)c2)cc1.[Cl-]` was run?
**A.** 4 µg/mL

Each compound was assayed on Escherichia coli (assay: Antibacterial activity against drug-resistant NDM1 producing Escherichia coli clinical isolate Ecl-14-56 after 16 to 20 hrs by broth microdilution method).
Format: functional
Outline: as §1

**Q.** How did the MIC turn out when `CCCCCCCC[N+](C)(C)CC(=O)Nc1ccc(C(=O)/C=C/c2cccc(Cl)c2)cc1.[Cl-]` was run?
**A.** 4 µg/mL

What follows are compounds tested on Escherichia coli (assay: Antibacterial activity against drug-resistant NDM1 producing Escherichia coli clinical isolate 1460 after 16 to 20 hrs by broth microdilution method).
Format: functional
Outline: as §1

**Q.** Which MIC does the source give for `CCCCCCCC[N+](C)(C)CC(=O)Nc1ccc(C(=O)/C=C/c2cccc(Cl)c2)cc1.[Cl-]` here?
**A.** 4 µg/mL

These compounds were tested on Escherichia coli (assay: Antibacterial activity against drug-resistant NDM1 producing Escherichia coli clinical isolate SM-15-84 after 16 to 20 hrs by broth microdilution method).
Format: functional
Outline: as §1

**Q.** How did the MIC turn out when `CCCCCCCC[N+](C)(C)CC(=O)Nc1ccc(C(=O)/C=C/c2cccc(Cl)c2)cc1.[Cl-]` was run?
**A.** 16 µg/mL

Each compound was assayed on Escherichia coli (assay: Antibacterial activity against drug-resistant NDM1 producing Escherichia coli clinical isolate CF-15-61 after 16 to 20 hrs by broth microdilution method).
Format: functional
Outline: as §1

**Q.** For `CCCCCCCC[N+](C)(C)CC(=O)Nc1ccc(C(=O)/C=C/c2cccc(Cl)c2)cc1.[Cl-]`, which MIC is on record?
**A.** 8 µg/mL

What follows are compounds tested on Escherichia coli (assay: Antibacterial activity against drug-resistant NDM1 producing Escherichia coli clinical isolate CF-13-61 after 16 to 20 hrs by broth microdilution method).
Format: functional
Outline: as §1

**Q.** `CCCCCCCC[N+](C)(C)CC(=O)Nc1ccc(C(=O)/C=C/c2cccc(Cl)c2)cc1.[Cl-]` was tested. Which MIC did it give?
**A.** 16 µg/mL

What follows are compounds tested on Staphylococcus aureus (assay: Induction of cytoplasmic membrane depolarization in Staphylococcus aureus ATCC 29213 at 10 to 20 ug/ml measured every 2 mins for 12 mins by DiSC35 dye-based fluorescence assay).
Format: functional, organism-based
Outline: (§2)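 Mid-log cells (~10⁸ CFU/mL) were suspended in PBS (S. aureus) or HEPES/glucose/KCl with EDTA (E. coli). They were preloaded with DiSC3(5) for 30 min (S. aureus) or 40 min (E. coli), and baseline fluorescence was read for 8 min. Compound was added to 20 µg/mL final, and fluorescence (ex 622/em 670 nm) was read every 2 min for 12 min. Water served as control.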

**Q.** With `CCCCCCCC[N+](C)(C)CC(=O)Nc1ccc(C(=O)/C=C/c2cccc(Cl)c2)cc1.[Cl-]` as the compound, how does the Activity read?
**A.** Active

Each compound was assayed on Escherichia coli (assay: Induction of cytoplasmic membrane depolarization in Escherichia coli ATCC 25922 at 10 to 20 ug/ml measured every 2 mins for 12 mins by DiSC35 dye-based fluorescence assay).
Format: functional, organism-based
Outline: as §2

**Q.** `CCCCCCCC[N+](C)(C)CC(=O)Nc1ccc(C(=O)/C=C/c2cccc(Cl)c2)cc1.[Cl-]` was tested. Which Activity did it give?
**A.** Active

Each compound was assayed on Staphylococcus aureus (assay: Induction of inner membrane permeabilization in Staphylococcus aureus ATCC 29213 at 10 to 20 ug/ml measured every 2 mins for 12 mins by propidium iodide staining-based fluorescence assay).
Format: functional, organism-based
Outline: (§3)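 Mid-log cells (~10⁸ CFU/mL) were suspended in PBS (S. aureus) or HEPES/glucose/KCl (E. coli). They were preincubated with propidium iodide for 30 min (S. aureus) or 40 min (E. coli), and baseline fluorescence was read for 8 min. Compound was added to 20 µg/mL final, and fluorescence (ex 535/em 617 nm) was read every 2 min for 12 min.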

**Q.** Which Activity does the source give for `CCCCCCCC[N+](C)(C)CC(=O)Nc1ccc(C(=O)/C=C/c2cccc(Cl)c2)cc1.[Cl-]` here?
**A.** Active

The compounds below were run on Escherichia coli (assay: Induction of inner membrane permeabilization in Escherichia coli ATCC 25922 at 10 to 20 ug/ml measured every 2 mins for 12 mins by propidium iodide staining-based fluorescence assay).
Format: functional, organism-based
Outline: as §3

**Q.** With `CCCCCCCC[N+](C)(C)CC(=O)Nc1ccc(C(=O)/C=C/c2cccc(Cl)c2)cc1.[Cl-]` as the compound, how does the Activity read?
**A.** Active
